According to ChEMBL document CHEMBL1137277, “Synthesis of highly substituted dibenzo[b,f]azocines and their evaluation as protein kinase inhibitors” (Bioorg Med Chem Lett, 2006):
The source made the active and inactive calls. No cut-off for these calls is given here.

Legend:
[1] = biological target: Protein kinase C (PKC) (Homo sapiens) (UniProt O94806+P41743+P17252+P05129+Q05655+P05771+Q05513+Q02156+P24723+Q15139+Q04759); test: Inhibition of PKC-mediated phosphorylation of neurogranin at 100 uM; format: protein assay
Summary of the method: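 PKC (0.33 µg/ml), neurogranin (20 µM), compound 100 µM in 20 mM Tris pH 7.5, 10 mM MgCl2, 0.1 mg/ml BSA, 250 µM EGTA, 400 µM CaCl2 plus lipid activator (phosphatidylserine, […], CaCl2); 1 h equilibration. DMSO and no-kinase controls; duplicate means.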

[2] = biological target: T1, cAMP-dependent protein kinase (PKA) (Homo sapiens, UniProt P22694+P17612+P22612); test: Inhibition of PKA-mediated phosphorylation of kemptide at 100 uM; format: protein assay
Summary of the method: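 PKA (41 µg/ml) with kemptide (10 µM) and compound at 100 µM in 40 mM Tris pH 7.5, 20 mM MgCl2, 0.1 mg/ml BSA; equilibrated 1 h. ATP added (1 µM); after 10 min, remaining ATP read by Kinase-Glo Plus luminescence. DMSO and no-kinase controls; means of two replicates.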

[3] = biological target: T1, cAMP-dependent protein kinase (PKA); test: Inhibition of PKA-mediated phosphorylation of kemptide

| Activity [1] | Activity [2] | IC50 [3] [µM] | Compound |
| --- | --- | --- | --- |
| inactive | inactive |  | CCc1cccc2c1CNc1c(cccc1CCc1ccccc1)/C=C\2COc1ccc(Cl)cc1 |
| inactive | inactive |  | CCc1cccc2c1CNc1c(cccc1CCc1ccccc1)/C=C\2COc1ccccc1C(F)(F)F |
| inactive | inactive |  | CCc1cccc2c1CNc1c(cccc1CCc1ccccc1)/C=C\2COc1ccc(C(=O)OC)cc1 |
| inactive | inactive |  | CCc1cccc2c1CNc1c(cccc1CCc1ccccc1)/C=C\2COc1cccc(OC)c1 |
| inactive | inactive |  | CCc1cccc2c1CNc1c(cccc1CCc1ccccc1)/C=C\2COc1ccccc1 |
| inactive | inactive |  | CCc1cccc2c1CNc1c(cccc1CCc1ccccc1)/C=C\2COc1cccc(Cl)c1 |
| inactive | inactive |  | CCc1cccc2c1CNc1c(cccc1CCc1ccccc1)/C=C\2COc1ccccc1[N+](=O)[O-] |
| inactive | inactive |  | CCc1cccc2c1CNc1c(cccc1CCc1ccccc1)/C=C\2COc1cccc(C(F)(F)F)c1 |
| inactive | inactive |  | CCc1cccc2c1CNc1c(cccc1CCc1ccccc1)/C=C\2COc1ccccc1C(=O)OC |
| inactive | inactive |  | CCc1cccc2c1CNc1c(cccc1CCc1ccccc1)/C=C\2COc1ccc(OC)cc1 |
| inactive | inactive |  | CCc1cccc2c1CNc1c(cccc1CCc1ccccc1)/C=C\2COc1ccc([N+](=O)[O-])cc1 |
| inactive | inactive |  | CCc1cccc2c1CNc1c(cccc1CCc1ccccc1)/C=C\2COc1ccccc1Cl |
| inactive | inactive |  | CCc1cccc2c1CNc1c(cccc1CCc1ccccc1)/C=C\2COc1ccccc1F |
| inactive | inactive |  | CCc1cccc2c1CNc1c(cccc1CCc1ccccc1)/C=C\2COc1ccccc1OC |
| inactive | inactive |  | CCc1cccc2c1CNc1c(cccc1CCc1ccccc1)/C=C\2COc1cccc(F)c1 |
| inactive |  | 122 | CCc1cccc2c1CNc1c(cccc1CCc1ccccc1)/C=C\2COc1ccccc1NC(C)=O |
| inactive | inactive |  | CCc1cccc2c1CNc1c(cccc1CCc1ccccc1)/C=C\2COc1ccc(F)cc1 |
| inactive | inactive |  | CCc1cccc2c1CNc1c(cccc1CCc1ccccc1)/C=C\2COc1cccc(C(=O)OC)c1 |
| inactive | inactive |  | CCc1cccc2c1CNc1c(cccc1CCc1ccccc1)/C=C\2COc1cccc([N+](=O)[O-])c1 |
